Screening data: PubChem, Sanford-Burnham Center for Chemical Genomics
hIAP block = human IAP inhibitors, primary screen, biochemical, luminescence, uHTS | Intestinal-type alkaline phosphatase (Homo sapiens), P09923 | purified IAP, CDP-Star luminescence, 30 min | inhibition, % at 10 µM | 330,000 tested, 0.12% active | AID 2544, 2010;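 active = inhibition reaching a set limit with compound at 10 µM in the primary screen, cut at about 35% in these data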;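 also: plate controls were DMSO wells with enzyme for no effect and no-enzyme buffer wells for full effect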
Target sequence (P09923 whole entry, looked up): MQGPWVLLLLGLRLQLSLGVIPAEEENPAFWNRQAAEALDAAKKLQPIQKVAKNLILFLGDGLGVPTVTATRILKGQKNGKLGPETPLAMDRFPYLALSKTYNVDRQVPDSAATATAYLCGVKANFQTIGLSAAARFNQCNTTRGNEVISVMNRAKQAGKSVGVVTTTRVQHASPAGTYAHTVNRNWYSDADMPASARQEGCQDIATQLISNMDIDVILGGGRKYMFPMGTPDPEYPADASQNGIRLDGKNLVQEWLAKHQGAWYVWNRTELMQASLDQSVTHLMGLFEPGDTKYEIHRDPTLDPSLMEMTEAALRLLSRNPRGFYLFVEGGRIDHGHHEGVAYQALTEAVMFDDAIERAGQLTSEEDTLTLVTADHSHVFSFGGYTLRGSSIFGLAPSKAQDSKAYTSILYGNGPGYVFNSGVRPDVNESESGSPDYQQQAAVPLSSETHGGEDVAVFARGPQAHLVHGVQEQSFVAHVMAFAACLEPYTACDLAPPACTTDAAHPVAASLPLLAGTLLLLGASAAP
hIAP act = human IAP activators, primary screen, biochemical, luminescence, uHTS; 330,000 tested, 0.16% active; activation factor at 10 µM; purified human IAP, CDP-Star luminescence, 30 min; hits give high values; 1 = vehicle-only enzyme, 0 = enzyme-free background;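 active = activation factor of the enzyme at least 2-fold when tested at 20 µM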
mIAP block = inhibitors of mouse IAP, primary screen, biochemical, luminescence, uHTS; inhibition, % at 10 µM; 330,000 tested, 0.2% active; AID 2806, 2010; intestinal alkaline phosphatase [Mus musculus]; purified mouse IAP, CDP-Star luminescence, 30 min;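 active = inhibition of at least 40% at 10 µM in the primary screen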;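 also: plate controls were DMSO with enzyme for no effect and no enzyme wells for full effect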
mIAP act = activators of mouse IAP, primary screen, biochemical, luminescence, uHTS; intestinal alkaline phosphatase [Mus musculus]; muIAP, CDP-Star luminescence, 30 min; hits give high values; 1 = vehicle-only enzyme signal, 0 = enzyme-free wells; activation factor at 10 µM; 330,000 tested, 0.24% active;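 active = activation factor of at least 2 at 20 µM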
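System: Mouse IAP enzyme | Also added: CDP-Star substrate | Dosing: Compounds dispensed in DMSO | Schedule: 30 min enzyme-substrate-compound incubation at room temperature | Technique: Chemiluminescence readout | Control set: DMSO-only wells and no-enzyme negative control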
bIAP act = bovine intestinal alkaline phosphatase activators, primary screen, biochemical, bovine IAP, CDP-star luminescence; alkaline phosphatase, intestinal [Bos taurus]; purified bovine IAP, 30 min; hits give high values; fold of DMSO-control signal, blank-subtracted; activation factor at 20 µM; 200,000 tested, 0.17% active; AID 1016, 2008;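 active = activation factor of 2 or more at 20 µM, a signal rise over negative controls twice the positive control's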
bIAP inh = bovine intestinal alkaline phosphatase inhibitors, primary screen, selectivity assay for TNAP inhibitor project, biochemical, bovine IAP, CDP-star luminescence; alkaline phosphatase, intestinal [Bos taurus]; purified bovine IAP, 30 min; inhibition, % at 20 µM; 190,000 tested, under 10 active; AID 1019, 2008;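 active = over 50% inhibition of intestinal alkaline phosphatase at 20 µM in the single-dose screen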
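Assay system: bovine IAP enzyme; medium: DEA buffer 100 mM, pH 9.8, with MgCl2 1.0 mM, ZnCl2 0.02 mM; doses: 20 µM single dose; incubation: enzyme reaction for 30 min at room temperature; detection: CDP-star luminescence signal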
mIAP inh confirm = inhibitors of mouse IAP, confirmation, biochemical, luminescence, single concentration; shares compounds with mIAP block; purified mouse IAP, CDP-Star luminescence, 30 min; inhibition, % at 10 µM; 11,000 tested, 4.7% active; AID 434971, 2010;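 active = inhibition of at least 40% at 10 µM in either of the two replicates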;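 also: plate controls were DMSO wells with enzyme for no effect and buffer wells lacking enzyme for full effect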
* marks the source's active call; other numbers are inactive results; i = inactive; nt = not tested or not shown. Rows were chosen to be rich in hits. Some 0.79% of all compounds tested hit in one or more screens of this group.

SMILES | hIAP block | hIAP act | mIAP block | mIAP act | bIAP act | bIAP inh | mIAP inh confirm
COC(=O)c1cc(NS(=O)(=O)c2ccc(C(C)C)cc2)ccc1N1CCOCC1 | 5.2 | 0.948 | 1.5 | 0.985 | nt | nt | nt
c1coc(CSSCc2ccco2)c1 | -1.9 | 1.02 | 70.8* | 0.292 | nt | nt | 75.2*
Cc1ccc(/C=C/C2=Cc3c(sc(NC(=O)CSc4n[nH]c(N)n4)c3C#N)C(C)(C)C2)o1 | -15.7 | 1.16 | 46.9* | 0.531 | 0.9 | 12.0 | 50.8*
COc1ccc(NC(=O)CCNS(=O)(=O)c2ccc3[nH]c(=O)oc3c2)cc1Cl | 13.1 | 0.869 | 44.5* | 0.555 | nt | nt | 64.7*
Brc1cccc(C2Nc3cccc4cccc(c34)N2)c1 | 22.1 | 0.779 | 11.8 | 0.882 | nt | nt | nt
COc1cc(SC)ccc1C(=O)OCC(=O)N1CC(=O)Nc2ccccc21 | 0.8 | 0.992 | -9.1 | 1.09 | nt | nt | nt
S=C(NCc1ccc(Cl)cc1Cl)NC1CCCCC1 | -31.8 | 1.32 | -440.5 | 5.41* | 1 | 3.3 | -93.0
O=C(Cc1ccccc1[N+](=O)[O-])NCc1ccco1 | 1.6 | 0.984 | 4.3 | 0.957 | 1.3 | -31.4 | nt
COC(=O)C/C=N/N=C1/NC(=O)/C(=C/C(=O)O)S1 | 17.7 | 0.823 | 53.5* | 0.465 | nt | nt | 41.6*
S=C(NCCC(c1ccccc1)c1ccccc1)Nc1ccc(Cl)cc1 | -14.6 | 1.15 | -491.2 | 5.91* | 1.3 | -31.9 | -110.4
Cc1ccc2[nH]c(=O)c(C(c3nnnn3Cc3ccccc3)N3CCc4ccccc43)cc2c1 (configuration not stated) | -4.5 | 1.04 | 55.2* | 0.448 | 0.9 | 6.3 | 64.3*
N#Cc1c(SCC(=O)Nc2nc3ccc(Br)cc3s2)sc2c(O)cc(=O)[nH]c12 | -2.0 | 1.02 | 41.4* | 0.586 | nt | nt | 71.8*
O=C(CN1C(=O)/C(=C/c2ccco2)SC1=S)Nc1ccc(C(=O)O)c(O)c1 | 16.1 | 0.839 | 67.4* | 0.326 | nt | nt | 86.5*
COc1cc(OC)c2c(c1O)OC(c1ccccc1)CC2=O (configuration not stated) | 3.0 | 0.97 | 53.7* | 0.463 | 0.9 | 8.4 | 62.2*
NS(=O)(=O)c1ccc(-c2ccc(/C=C3\C(=O)Nc4ccccc43)o2)cc1 | 15.6 | 0.844 | 10.7 | 0.893 | nt | nt | nt
O=C(Nc1cccc(Cl)c1)Nc1cc(S(=O)(=O)N2CCCCC2)ccc1Cl | -10.8 | 1.11 | -256.9 | 3.57* | 0.8 | 21.1 | -107.7
Cc1cccc(NC(=O)NC2CCCCCCC2)c1 | -34.7 | 1.35 | -117.5 | 2.17* | nt | nt | -145.2
Fc1ccccc1NC(=S)NCc1ccc(Cl)cc1 | -11.6 | 1.12 | -51.0 | 1.51 | nt | nt | nt
Cc1c(Cl)cccc1NC(=S)NCCC(c1ccccc1)c1ccccc1 | 2.6 | 0.974 | -311.8 | 4.12* | 0.8 | 15.6 | -375.4
C/C(=N\NC(=O)c1c(Cl)c(C)nn1C)c1cccc(NC(=O)C2CCCC2)c1 | 18.3 | 0.817 | -1.7 | 1.02 | nt | nt | nt
CCC(=O)Nc1sc2c(c1C#N)CCC2 | -3.1 | 1.03 | -0.9 | 1.01 | 0.9 | 6.8 | nt
O=c1cc(-c2ccc(O)cc2)oc2c(O)c(O)c(O)c(O)c12 | 2.8 | 0.972 | 66.2* | 0.338 | nt | nt | 66.7*
CN(C)S(=O)(=O)c1cccc(NC(=O)CCc2nc3cc(S(=O)(=O)N4CCOCC4)ccc3n2C)c1 | 1.1 | 0.989 | 2.4 | 0.976 | nt | nt | nt
C#CCOCCOCCOCCNc1nc(N2CCN(C(=O)CCCCCCCCCCNC(=O)Cn3cc(CCCCCN)nn3)CC2)nc(N2CCN(C(=O)CCCCCCCCCCNC(=O)Cn3cc(C[C@@H](C)O)nn3)CC2)n1 | -27.6 | 1.27 | -113.2 | 2.13* | nt | nt | -121.7
Cc1cccc(-c2nc3c(s2)CCc2onc(-c4ccc(Br)cc4)c2-3)c1 | 0.5 | 0.995 | -7.3 | 1.07 | nt | nt | nt
SMILES | hIAP block | hIAP act | mIAP block | mIAP act | bIAP act | bIAP inh | mIAP inh confirm
CCn1ncc(/C=N/NC(=O)c2ccc3c(c2)OCO3)c1C | -14.0 | 1.14 | -7.1 | 1.07 | 0.9 | 5.2 | nt
Cc1ccc(NC(=O)NCC2CCN(Cc3cc(C)ccc3Cl)CC2)c(C)c1 | -49.0 | 1.49 | -390.6 | 4.91* | 1.1 | -9.1 | -86.8
C[C@H](CO)N1C[C@H](C)[C@@H](CN(C)C(=O)Nc2ccccc2)Oc2ccc(NC(=O)Nc3ccccc3)cc2C1=O | -12.6 | 1.13 | -207.3 | 3.07* | nt | nt | -122.6
O=C(CN1C(=O)NC2(CCCC2)C1=O)NCc1ccc(Cl)cc1 | 2.7 | 0.973 | 0.7 | 0.993 | nt | nt | nt
Cc1ccc(CC2CC(=O)N(c3ccc(C)cc3)C2=O)cc1 (configuration not stated) | 1.3 | 0.987 | -0.4 | 1 | 0.9 | 5.0 | nt
O=C(Nc1ccc2c(c1)CCC2)Nc1ccc(F)cc1F | 5.2 | 0.948 | -32.5 | 1.32 | nt | nt | nt
O=C(CCCN1C(=O)/C(=C/c2ccco2)SC1=S)Nc1cccc(C(=O)O)c1 | 5.7 | 0.943 | 63.8* | 0.362 | nt | nt | 71.3*
O=C1CNC(=S)N1CCc1ccc(O)c(O)c1 | 14.1 | 0.859 | 77.0* | 0.23 | nt | nt | 80.9*
O=C(NC(=S)NNC(=O)c1ccccc1O)c1ccco1 | nt | nt | nt | nt | 0.9 | 10.3 | nt
C#CCOCCOCCOCCNc1nc(N2CCN(C(=O)CCCCCCCCCCNC(=O)[C@H]([C@@H](C)CC)n3cc(CCCCN=C(N)N)nn3)CC2)nc(N2CCN(C(=O)CCCCCCCCCCNC(=O)[C@H](CO)n3cc(CCCCCN)nn3)CC2)n1 | -38.0 | 1.38 | i | 6.36* | nt | nt | i
COc1ccc(OC)c(C(C[N+](=O)[O-])c2c(C)cc3ccccn23)c1 (configuration not stated) | -3.0 | 1.03 | 7.4 | 0.926 | nt | nt | nt
CC1CCCCC1NC(=O)CNC(=O)c1ccco1 (configuration not stated) | 1.8 | 0.982 | 10.4 | 0.896 | nt | nt | nt
O=C(CCc1ccc(S(=O)(=O)N2CCOCC2)cc1)Nc1ccc2c(c1)OCCO2 | -3.8 | 1.04 | -8.6 | 1.09 | nt | nt | nt
COc1ccc(S(=O)(=O)Nc2ccc(O)c(Sc3ncn[nH]3)c2)cc1 | -12.9 | 1.13 | 62.9* | 0.371 | 1.1 | -8.8 | 71.8*
